Published values from different studies.
Lines come from different studies, so protocols differ. In brackets after ≈: the same amount, converted by molar mass.

SMILES	organism	assay	system	conditions	quantity	value
O=C(Cn1ccnc1[N+](=O)[O-])NCc1ccccc1	Trypanosoma cruzi	parasite growth	MRC5	intracellular, amastigote	EC50	1600 nM
CC1(F)CN(C(=O)Cn2c(=O)c(C(=O)NCc3ccc(Cl)cc3)cc3nc(N4CCN(CC(=O)O)C4=O)cnc32)C1	Human betaherpesvirus 5	viral replication, inhibitor	AD169	–	EC50	1270 nM
O=C(Cn1ccnc1[N+](=O)[O-])NCc1ccccc1	Trypanosoma cruzi	parasite growth, absorbance	MRC5	intracellular, amastigote	IC50	2000 to 5000 nM
Cc1ccc(Cn2cc(C(=O)NN)c(=O)c3cc(Oc4ccccc4)ccc32)cc1	Trypanosoma cruzi	parasite growth	MRC5	intracellular, amastigote	EC50	44000 nM
CN(C)c1cc(NC(=O)Cc2ncccn2)c(O)c2c1C[C@H]1C[C@H]3[C@H](N(C)C)C(O)=C(C(N)=O)C(=O)[C@@]3(O)C(O)=C1C2=O	Mycobacterium tuberculosis	microbial growth, broth dilution	H37RV	7 days, pH 7.4	MIC	0.8 µg/mL (≈ 1.35 µM)
OC(Cn1cncn1)(Cn1cncn1)c1ccc(F)cc1F	Trypanosoma cruzi	parasite growth, resazurin	–	24 h, trypomastigote	IC50	23600 nM
CN(C)c1cc(NC(=O)Cc2cncnc2)c(O)c2c1C[C@H]1C[C@H]3[C@H](N(C)C)C(O)=C(C(N)=O)C(=O)[C@@]3(O)C(O)=C1C2=O	Mycobacterium tuberculosis	microbial growth, broth dilution	H37RV	7 days, pH 7.4	MIC	0.4 µg/mL (≈ 0.675 µM)
CN1CCN(c2cnc3c(cc(C(=O)NCc4ccc(Cl)cc4)c(=O)n3CC(=O)N3CC(C)(F)C3)n2)C1=O	Human betaherpesvirus 5	viral replication, inhibitor	AD169	–	EC50	130 nM
